“And” between values parts separate entries of the source, which are not always exact repeats. Equal entries are not always repeated.
How the values were obtained:
[1] = Partition coefficient (logP); format: physicochemical; settings: octanol/water
Summary of the method: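 Compound at 5×10^-5 M in octanol-saturated Na2HPO4 buffer pH 7.4, absorbance at 290 nm; 0.7 mL shaken 2 h with equal volume buffer-saturated octanol, centrifuged, aqueous absorbance remeasured; partition coefficient and log P from absorbance difference.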

[2] = biological target: T1, Muscarinic acetylcholine receptor M2 (Sus scrofa) (UniProt P06199); experiment: Hill coefficient, slope factors of reduction in dissociation rate of [3H]NMS from M2 receptor of pig heart
T1 sequence (whole entry): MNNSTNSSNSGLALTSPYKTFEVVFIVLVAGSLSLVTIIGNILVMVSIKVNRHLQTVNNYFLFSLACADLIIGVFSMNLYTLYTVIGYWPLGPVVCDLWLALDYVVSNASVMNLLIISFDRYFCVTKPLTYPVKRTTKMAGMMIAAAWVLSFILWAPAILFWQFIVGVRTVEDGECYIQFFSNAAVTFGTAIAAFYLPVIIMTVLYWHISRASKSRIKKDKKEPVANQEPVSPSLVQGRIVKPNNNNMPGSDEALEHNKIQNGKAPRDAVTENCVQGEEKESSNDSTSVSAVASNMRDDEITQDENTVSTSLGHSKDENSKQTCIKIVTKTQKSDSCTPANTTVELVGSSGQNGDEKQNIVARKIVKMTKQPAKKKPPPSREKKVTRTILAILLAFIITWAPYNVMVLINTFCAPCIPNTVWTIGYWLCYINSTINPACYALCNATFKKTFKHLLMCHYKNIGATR
Summary of the method: (§1)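 Porcine ventricular membranes (sucrose homogenate, 80000g pellet in 50 mM Tris-HCl pH 7.4) preincubated 30 min with 0.2 nM [3H]NMS in 3 mM MgHPO4/50 mM Tris-HCl, pH 7.3, 37 °C; dissociation started with 1 μM atropine plus compound. Residual binding at 4 min (two-point) gave k-1; sigmoid fit yielded EC50 and slope; filtration, scintillation; n=3-5.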

[3] = biological target: T2, Muscarinic acetylcholine receptor M2 (Sus scrofa, UniProt P06199); experiment: Reduction of dissociation rate of [3H]N-methylscopolamine ([3H]NMS) from muscarinic acetylcholine receptor M2 of pig heart; summary of the method: as §1
T2 sequence (P06199 whole entry): T1 sequence (whole entry)

SMILES	logP [1]	nH [2]	EC50 [3]
Clc1cccc(Cl)c1CO/N=C/c1cc[n+](CCC[n+]2ccc(/C=N/OCc3c(Cl)cccc3Cl)cc2)cc1	0.6	1.7	4.7 µM
Clc1cccc(Cl)c1CO/N=C/c1cc[n+](CCC[n+]2ccccc2)cc1	–	1.2	21 µM
O/N=C/c1cc[n+](CCC[n+]2ccc(/C=N/O)cc2)cc1 [TRIMEDOXIME]	–	–	> 1000 µM
CO/N=C/c1cc[n+](CCC[n+]2ccc(/C=N/OCc3c(Cl)cccc3Cl)cc2)cc1	-2	1.2	4.5 µM
CO/N=C/c1cc[n+](CCC[n+]2ccc(/C=N/OC)cc2)cc1	–	–	> 1000 µM
CCC[n+]1ccc(/C=N/OCc2c(Cl)cccc2Cl)cc1	0.6	1.2	26 µM
C[N+](C)(C)CCC[n+]1ccc(/C=N/OCc2c(Cl)cccc2Cl)cc1	1.7	1.5 and 1.3	25 µM
COc1ccc(CCC[n+]2ccc(/C=N/OCc3c(Cl)cccc3Cl)cc2)cc1	0.3	1.5	6 µM
Clc1cccc(Cl)c1CO/N=C/c1cc[n+](CCCc2ccccc2)cc1	0.5	1.2	9.4 µM
CC[N+](CC)(CC)CCC[n+]1ccc(/C=N/OCc2c(Cl)cccc2Cl)cc1	1.4	0.9	23 µM

More lines, now with the values ahead:

logP [1]	nH [2]	EC50 [3]	SMILES
–	1.1	17 µM	N#Cc1cc[n+](CCC[n+]2ccc(/C=N/OCc3c(Cl)cccc3Cl)cc2)cc1
1.7	1.3	11 µM	O/N=C/c1cc[n+](CCC[n+]2ccc(/C=N/OCc3c(Cl)cccc3Cl)cc2)cc1
1.3	1.1	12 µM	Cc1cc[n+](CCC[n+]2ccc(/C=N/OCc3c(Cl)cccc3Cl)cc2)cc1
1.5	1.3	4.2 µM	CN(C)c1cc[n+](CCC[n+]2ccc(/C=N/OCc3c(Cl)cccc3Cl)cc2)cc1

From ChEMBL document CHEMBL1127507, “Search for the pharmacophore of bispyridinium-type allosteric modulators of muscarinic receptors” (J Med Chem, 1994)
